According to ChEMBL document CHEMBL1135609, “Discovery of gamma-lactam hydroxamic acids as selective inhibitors of tumor necrosis factor alpha converting enzyme: design, synthesis, and structure-activity relationships” (J Med Chem, 2002):

Key:
[1] = molecular target: T1, Disintegrin and metalloproteinase domain-containing protein 17 (Sus scrofa, UniProt O77636); assay: Inhibitory activity against porcine Tumor necrosis factor alpha converting enzyme.
[2] = molecular target: Disintegrin and metalloproteinase domain-containing protein 17 (Homo sapiens, UniProt P78536); assay: Inhibition of Tumor necrosis factor alpha secretion in LPS-stimulated human whole blood assay; assay type: functional, tissue-based
[3] = molecular target: 72 kDa type IV collagenase (Homo sapiens, UniProt P08253); assay: Affinity for Matrix metalloprotease-2 (MMP-2)
[4] = molecular target: T2, Interstitial collagenase (Homo sapiens, UniProt P03956); assay: Affinity towards Matrix metalloprotease-1 (MMP-1)
T2 sequence (P03956 whole entry): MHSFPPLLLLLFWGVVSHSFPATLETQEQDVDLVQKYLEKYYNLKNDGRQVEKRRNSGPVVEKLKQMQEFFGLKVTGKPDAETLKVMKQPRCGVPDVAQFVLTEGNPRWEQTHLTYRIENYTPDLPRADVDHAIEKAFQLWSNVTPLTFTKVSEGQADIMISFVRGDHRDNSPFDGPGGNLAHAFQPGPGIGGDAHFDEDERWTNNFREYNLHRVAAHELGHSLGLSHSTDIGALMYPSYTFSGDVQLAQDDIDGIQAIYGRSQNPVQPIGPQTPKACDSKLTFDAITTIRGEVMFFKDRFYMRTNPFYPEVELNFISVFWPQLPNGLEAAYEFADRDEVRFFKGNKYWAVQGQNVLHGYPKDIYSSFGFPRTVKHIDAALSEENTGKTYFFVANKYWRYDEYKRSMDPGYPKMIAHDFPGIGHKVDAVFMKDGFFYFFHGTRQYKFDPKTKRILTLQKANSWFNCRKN

[5] = molecular target: Matrix metalloproteinase-9 (Homo sapiens, UniProt P14780); assay: Affinity towards Matrix metalloprotease-9 (MMP-9)
[6] = molecular target: T3, Matrilysin (Homo sapiens, UniProt P09237); assay: Affinity for Matrix metalloprotease-7 (MMP-7)
T3 sequence (P09237 whole entry): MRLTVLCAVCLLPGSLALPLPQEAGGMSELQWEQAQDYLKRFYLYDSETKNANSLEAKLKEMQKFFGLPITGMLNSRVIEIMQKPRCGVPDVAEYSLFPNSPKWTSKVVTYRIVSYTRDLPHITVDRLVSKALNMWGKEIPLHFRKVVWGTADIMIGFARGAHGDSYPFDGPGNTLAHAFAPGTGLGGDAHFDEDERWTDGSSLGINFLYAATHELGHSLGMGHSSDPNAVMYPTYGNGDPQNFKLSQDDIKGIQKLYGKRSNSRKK

[7] = (§1) The compound was administered intravenously at a dose of 4 mg/Kg for determination of volume of distribution at steady state; assay type: ADME, organism-based, Canis lupus familiaris; conditions: dog, in vivo, iv, read-out: Vss
Procedure, shortened: (§2)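 Sprague Dawley rats and Beagle dogs were dosed in cassette fashion, iv at 4 mg/kg or orally at 8 mg/kg. Plasma samples were analysed by LC–MS–MS. The iv arm gave clearance, volume of distribution at steady state, terminal half-life and AUC. The oral arm gave tmax and bioavailability. Two animals were used per dosing group.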

[8] = (§3) The compound was administered intravenously at a dose of 4 mg/Kg for determination of systemic clearance; assay type: ADME, organism-based, Canis lupus familiaris; conditions: dog, in vivo, iv; procedure, shortened: as §2
[9] = (§4) Bioavailability (dose 8 mg/kg p.o.); assay type: ADME, organism-based, Canis lupus familiaris; conditions: dog, in vivo, po; procedure, shortened: as §2
[10] = molecular target: Stromelysin-1 (Homo sapiens, UniProt P08254); assay: Affinity for Matrix metalloprotease-3 (MMP-3)
[11] = molecular target: Matrix metalloproteinase-15 (Homo sapiens, UniProt P51511); assay: Affinity for Matrix metalloprotease-15 (MMP-15)
[12] = molecular target: Collagenase 3 (Homo sapiens, UniProt P45452); assay: Affinity for Matrix metalloprotease-13 (MMP-13)
[13] = molecular target: Neutrophil collagenase (Homo sapiens, UniProt P22894); assay: Affinity for Matrix metalloprotease-8 (MMP-8)
[14] = molecular target: Matrix metalloproteinase-14 (Homo sapiens, UniProt P50281); assay: Affinity for Matrix metalloprotease-14 (MMP-14)
[15] = molecular target: Matrix metalloproteinase-16 (Homo sapiens, UniProt P51512); assay: Affinity for Matrix metalloprotease-16 (MMP-16)
[16] = molecular target: T1, Disintegrin and metalloproteinase domain-containing protein 17; assay: Affinity for Tumor necrosis factor alpha converting enzyme (TACE)
[17] = as §1; assay type: ADME, organism-based; conditions: rat, in vivo, iv, read-out: Vss; procedure, shortened: as §2
[18] = as §4; assay type: ADME, organism-based; conditions: rat, in vivo, po; procedure, shortened: as §2
[19] = test system: Canis familiaris; assay: (§5) The compound was administered orally at a dose of 8 mg/Kg for determination of t max; assay type: functional, organism-based; conditions: Canis lupus familiaris; procedure, shortened: as §2
[20] = test system: Rattus norvegicus; assay: as §5; assay type: functional, organism-based; procedure, shortened: as §2
[21] = test system: Canis familiaris; assay: (§6) The compound was administered intravenously at a dose of 4 mg/Kg for determination area under curve; assay type: functional, organism-based; conditions: Canis lupus familiaris; procedure, shortened: as §2
[22] = test system: Rattus norvegicus; assay: as §6; assay type: functional, organism-based; procedure, shortened: as §2
[23] = test system: Rattus norvegicus; assay: as §3; assay type: functional, organism-based; procedure, shortened: as §2
[24] = test system: Canis familiaris; assay: (§7) The compound was administered intravenously at a dose of 4 mg/Kg for determination of terminal half life; assay type: functional, organism-based; conditions: Canis lupus familiaris
Procedure, shortened: (§8)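 Cassette dosing in Sprague Dawley rats and Beagle dogs, given intravenously at 4 mg/kg. Plasma samples were analysed by LC–MS–MS, and terminal half-life was derived from the plasma profile. Two animals per dosing group.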

[25] = test system: Rattus norvegicus; assay: as §7; assay type: functional, organism-based; procedure, shortened: as §8

72 kDa type IV collagenase, sequence (P08253 whole entry): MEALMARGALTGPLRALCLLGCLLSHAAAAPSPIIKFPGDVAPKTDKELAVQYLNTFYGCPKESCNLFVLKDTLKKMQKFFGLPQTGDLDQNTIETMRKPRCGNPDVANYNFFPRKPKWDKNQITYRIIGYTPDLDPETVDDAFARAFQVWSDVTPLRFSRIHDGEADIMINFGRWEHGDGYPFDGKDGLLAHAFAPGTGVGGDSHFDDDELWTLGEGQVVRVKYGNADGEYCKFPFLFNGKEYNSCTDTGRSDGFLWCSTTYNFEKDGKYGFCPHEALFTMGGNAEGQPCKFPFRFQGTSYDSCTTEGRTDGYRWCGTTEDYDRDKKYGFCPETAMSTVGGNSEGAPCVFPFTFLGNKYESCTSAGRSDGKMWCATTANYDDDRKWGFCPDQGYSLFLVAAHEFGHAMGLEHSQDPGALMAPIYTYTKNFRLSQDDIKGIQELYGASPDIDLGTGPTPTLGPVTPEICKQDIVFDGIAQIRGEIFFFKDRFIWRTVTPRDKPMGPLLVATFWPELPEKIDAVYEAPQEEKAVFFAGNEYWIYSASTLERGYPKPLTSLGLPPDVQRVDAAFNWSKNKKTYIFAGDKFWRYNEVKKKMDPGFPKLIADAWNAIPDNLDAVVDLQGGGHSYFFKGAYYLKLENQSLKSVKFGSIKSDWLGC
T1 sequence (O77636 whole entry, the tested form may be a part): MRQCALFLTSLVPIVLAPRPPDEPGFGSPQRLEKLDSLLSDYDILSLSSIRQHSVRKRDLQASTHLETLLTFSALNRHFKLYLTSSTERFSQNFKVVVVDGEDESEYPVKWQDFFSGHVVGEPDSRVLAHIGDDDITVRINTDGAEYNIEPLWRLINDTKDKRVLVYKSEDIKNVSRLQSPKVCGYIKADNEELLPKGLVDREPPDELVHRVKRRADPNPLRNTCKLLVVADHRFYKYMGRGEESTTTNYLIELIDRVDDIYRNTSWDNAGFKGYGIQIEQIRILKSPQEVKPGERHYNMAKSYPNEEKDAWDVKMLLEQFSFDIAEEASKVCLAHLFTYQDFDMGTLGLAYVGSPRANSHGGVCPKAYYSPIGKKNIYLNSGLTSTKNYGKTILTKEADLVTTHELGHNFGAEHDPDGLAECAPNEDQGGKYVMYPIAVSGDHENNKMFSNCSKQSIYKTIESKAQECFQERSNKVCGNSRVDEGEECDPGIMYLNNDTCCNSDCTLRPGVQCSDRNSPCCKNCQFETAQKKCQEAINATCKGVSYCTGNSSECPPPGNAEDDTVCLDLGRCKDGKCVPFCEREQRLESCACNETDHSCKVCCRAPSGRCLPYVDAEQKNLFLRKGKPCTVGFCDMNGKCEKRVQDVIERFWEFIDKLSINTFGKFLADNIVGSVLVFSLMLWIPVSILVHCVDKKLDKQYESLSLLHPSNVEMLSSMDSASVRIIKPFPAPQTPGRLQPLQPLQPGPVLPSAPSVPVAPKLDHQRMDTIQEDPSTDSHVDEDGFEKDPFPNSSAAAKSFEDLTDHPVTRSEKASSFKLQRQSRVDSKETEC
Matrix metalloproteinase-9, sequence (P14780 whole entry): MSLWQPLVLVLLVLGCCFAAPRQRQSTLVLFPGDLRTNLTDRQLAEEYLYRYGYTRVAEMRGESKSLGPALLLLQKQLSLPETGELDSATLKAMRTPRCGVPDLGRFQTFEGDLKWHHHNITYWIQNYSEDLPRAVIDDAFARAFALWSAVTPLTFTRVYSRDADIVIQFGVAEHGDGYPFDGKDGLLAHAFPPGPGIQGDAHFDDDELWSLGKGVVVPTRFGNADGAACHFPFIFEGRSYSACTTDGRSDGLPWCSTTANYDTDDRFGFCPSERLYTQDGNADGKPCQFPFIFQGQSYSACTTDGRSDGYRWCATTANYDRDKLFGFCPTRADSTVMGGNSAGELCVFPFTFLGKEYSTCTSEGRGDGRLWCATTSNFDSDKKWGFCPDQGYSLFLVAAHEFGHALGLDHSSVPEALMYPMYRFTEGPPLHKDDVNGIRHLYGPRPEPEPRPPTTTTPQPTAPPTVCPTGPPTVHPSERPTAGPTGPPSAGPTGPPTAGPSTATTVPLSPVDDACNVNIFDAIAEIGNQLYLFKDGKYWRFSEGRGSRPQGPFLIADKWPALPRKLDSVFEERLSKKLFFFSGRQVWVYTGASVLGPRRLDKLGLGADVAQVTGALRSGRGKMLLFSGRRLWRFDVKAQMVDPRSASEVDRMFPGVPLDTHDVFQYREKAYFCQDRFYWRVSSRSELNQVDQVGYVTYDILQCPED
Disintegrin and metalloproteinase domain-containing protein 17 (Homo sapiens, UniProt P78536), sequence (P78536 whole entry, the tested form may be a part): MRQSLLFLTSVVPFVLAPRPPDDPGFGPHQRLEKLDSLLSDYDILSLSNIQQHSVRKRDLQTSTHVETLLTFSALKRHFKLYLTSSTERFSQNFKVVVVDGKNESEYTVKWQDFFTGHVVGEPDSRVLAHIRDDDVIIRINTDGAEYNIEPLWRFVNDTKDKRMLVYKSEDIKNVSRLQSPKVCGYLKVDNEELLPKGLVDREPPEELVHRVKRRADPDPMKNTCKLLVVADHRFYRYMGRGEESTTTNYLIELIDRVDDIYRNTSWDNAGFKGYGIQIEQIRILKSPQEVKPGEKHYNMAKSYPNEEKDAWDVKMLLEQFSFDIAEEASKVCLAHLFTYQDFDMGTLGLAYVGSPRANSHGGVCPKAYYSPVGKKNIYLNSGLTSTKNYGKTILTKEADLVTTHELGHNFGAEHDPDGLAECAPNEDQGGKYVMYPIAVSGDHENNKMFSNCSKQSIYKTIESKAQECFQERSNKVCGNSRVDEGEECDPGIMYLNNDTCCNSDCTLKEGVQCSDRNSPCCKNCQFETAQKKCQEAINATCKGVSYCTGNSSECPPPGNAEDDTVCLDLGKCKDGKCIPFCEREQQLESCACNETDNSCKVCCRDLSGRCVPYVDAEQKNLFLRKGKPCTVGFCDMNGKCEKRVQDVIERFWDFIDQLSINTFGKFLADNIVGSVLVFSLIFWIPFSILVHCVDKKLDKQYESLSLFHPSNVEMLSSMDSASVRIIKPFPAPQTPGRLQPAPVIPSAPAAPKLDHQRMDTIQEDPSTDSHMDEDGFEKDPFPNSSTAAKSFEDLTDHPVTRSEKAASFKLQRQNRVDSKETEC
Neutrophil collagenase, sequence (P22894 whole entry): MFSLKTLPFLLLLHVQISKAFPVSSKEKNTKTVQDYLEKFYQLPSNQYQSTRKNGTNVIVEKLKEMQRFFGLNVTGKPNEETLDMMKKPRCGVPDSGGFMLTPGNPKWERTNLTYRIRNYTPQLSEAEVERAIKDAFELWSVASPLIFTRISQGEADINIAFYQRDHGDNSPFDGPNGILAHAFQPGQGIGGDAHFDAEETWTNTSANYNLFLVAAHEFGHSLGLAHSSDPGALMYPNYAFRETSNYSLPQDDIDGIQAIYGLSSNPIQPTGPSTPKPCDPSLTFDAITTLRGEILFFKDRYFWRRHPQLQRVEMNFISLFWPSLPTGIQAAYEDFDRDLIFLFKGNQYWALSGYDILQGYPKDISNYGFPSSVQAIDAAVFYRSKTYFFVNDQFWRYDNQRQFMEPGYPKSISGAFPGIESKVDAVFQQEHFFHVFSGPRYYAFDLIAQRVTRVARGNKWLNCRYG
Matrix metalloproteinase-16, sequence (P51512 whole entry, the tested form may be a part): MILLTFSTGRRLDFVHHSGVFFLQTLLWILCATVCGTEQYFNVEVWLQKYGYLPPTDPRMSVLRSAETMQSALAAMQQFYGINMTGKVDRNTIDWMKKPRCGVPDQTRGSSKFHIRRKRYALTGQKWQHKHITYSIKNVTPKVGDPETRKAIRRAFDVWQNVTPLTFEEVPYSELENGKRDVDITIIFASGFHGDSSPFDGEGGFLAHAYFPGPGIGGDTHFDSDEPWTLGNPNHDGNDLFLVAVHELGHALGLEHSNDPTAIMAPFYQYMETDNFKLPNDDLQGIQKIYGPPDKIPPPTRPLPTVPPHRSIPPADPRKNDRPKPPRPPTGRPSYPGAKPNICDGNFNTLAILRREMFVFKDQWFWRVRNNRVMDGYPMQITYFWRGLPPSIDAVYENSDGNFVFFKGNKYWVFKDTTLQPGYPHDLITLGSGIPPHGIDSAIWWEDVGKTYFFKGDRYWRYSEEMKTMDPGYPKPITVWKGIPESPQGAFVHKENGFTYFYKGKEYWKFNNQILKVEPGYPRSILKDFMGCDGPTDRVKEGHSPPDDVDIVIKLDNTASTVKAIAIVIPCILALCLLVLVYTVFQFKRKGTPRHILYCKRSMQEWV
Matrix metalloproteinase-15, sequence (P51511 whole entry): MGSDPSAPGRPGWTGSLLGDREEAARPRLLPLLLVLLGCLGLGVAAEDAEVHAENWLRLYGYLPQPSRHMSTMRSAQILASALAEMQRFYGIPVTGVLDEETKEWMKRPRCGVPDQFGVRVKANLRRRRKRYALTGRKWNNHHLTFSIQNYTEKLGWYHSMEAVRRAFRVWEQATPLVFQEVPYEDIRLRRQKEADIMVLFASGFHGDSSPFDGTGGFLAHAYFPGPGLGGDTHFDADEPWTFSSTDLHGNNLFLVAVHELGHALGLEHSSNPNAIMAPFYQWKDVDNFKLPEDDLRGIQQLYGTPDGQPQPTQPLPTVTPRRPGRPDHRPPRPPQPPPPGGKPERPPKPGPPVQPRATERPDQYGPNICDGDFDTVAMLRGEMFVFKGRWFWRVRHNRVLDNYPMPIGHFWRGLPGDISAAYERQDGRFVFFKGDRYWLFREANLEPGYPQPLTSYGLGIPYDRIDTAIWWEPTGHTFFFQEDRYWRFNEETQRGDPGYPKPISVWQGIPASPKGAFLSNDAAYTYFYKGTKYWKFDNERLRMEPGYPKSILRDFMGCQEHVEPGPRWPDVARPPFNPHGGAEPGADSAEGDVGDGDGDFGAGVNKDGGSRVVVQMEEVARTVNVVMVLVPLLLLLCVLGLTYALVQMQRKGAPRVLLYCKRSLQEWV

| Structure (SMILES) | Ki [3] [nM] | Ki [4] [nM] | Ki [5] [nM] | IC50 [1] [nM] | other results |
| --- | --- | --- | --- | --- | --- |
| C[C@H](C(=O)NO)N1CC[C@@](C)(c2ccc(OCc3ccncc3)cc2)C1=O |  |  |  | 21 | IC50 [2]: 5900 nM |
| C[C@H](C(=O)NO)N1CC[C@@](C)(c2ccccc2)C1=O | 108 | 221 | 242 | 2200 |  |
| C[C@H](C(=O)NO)N1CC[C@@](C)(c2ccc(OCc3ccnc4ccccc34)cc2)C1=O |  |  |  | 1.8 | IC50 [2]: 2250 nM |
| C=CCOc1ccc([C@]2(C)CCN([C@H](C)C(=O)NO)C2=O)cc1 | 14 | 335 | 11 | 97 |  |
| Cc1cncc(C)c1COc1ccc([C@]2(C)CCN([C@H](C)C(=O)NO)C2=O)cc1 (stereo in doubt; 5q) |  |  |  | 3 | IC50 [2]: 6600 nM |
| Cc1cc(COc2ccc([C@]3(C)CCN([C@H](C)C(=O)NO)C3=O)cc2)c2ccccc2n1 (stereo in doubt) [listing 2 of 2 here] |  |  |  |  | Tmax [19]: 0.38 h; Tmax [20]: 0.38 h; AUC [21]: 4430 ng·h/mL; AUC [22]: 1810 ng·h/mL; CL (mL.min-1.kg-1) [23]: 35; T1/2 [24]: 7.1 h; T1/2 [25]: 11.8 h |
| C[C@H](C(=O)NO)N1CC[C@@](C)(c2ccc(OC(C)(C)C)cc2)C1=O |  |  |  | > 10000 |  |
| C[C@H](C(=O)NO)N1CC[C@@](C)(c2ccc(OCc3cc(C(F)(F)F)cc(C(F)(F)F)c3)cc2)C1=O | > 3000 | > 5000 | > 2000 | 2 |  |
| Cc1cc(COc2ccc([C@]3(C)CCN([C@H](C)C(=O)NO)C3=O)cc2)c2ccccc2n1 (stereo in doubt; 5s) |  |  |  | 1 |  |
| Cc1cncc(C)c1COc1ccc([C@]2(C)CCN([C@H](C)C(=O)NO)C2=O)cc1 (stereo in doubt; 5p) |  |  |  | 16 | IC50 [2]: 8100 nM |
| C[C@H](C(=O)NO)N1CC[C@@](C)(c2ccc(Oc3ccccc3)cc2)C1=O | < 2.8 | 143 | < 2.1 | 185 |  |

Second part, led by results:

| Ki [3] [nM] | Ki [4] [nM] | Ki [5] [nM] | Structure (SMILES) | IC50 [1] [nM] | other results |
| --- | --- | --- | --- | --- | --- |
| 5810 | 4750 | 1630 | Cc1cc(C)cc(COc2ccc([C@]3(C)CCN([C@H](C)C(=O)NO)C3=O)cc2)c1 | 4 |  |
| 19 | > 5000 | 29 | C[C@H](C(=O)NO)N1CC[C@@](C)(c2ccc(OCc3ccccc3)cc2)C1=O | 4 |  |
| 2050 | 30000 | 10300 | Cc1cc(COc2ccc([C@]3(C)CCN([C@H](C)C(=O)NO)C3=O)cc2)c2ccccc2n1 (stereo in doubt) [listing 1 of 2 here] |  | Ki [6]: 259 nM; Vd [7]: 0.93 L/kg; clearance [8]: 15.7 mL/min/kg; bioavailability [9]: 32%; Ki [10]: 141 nM; Ki [11]: 4000 nM; Ki [12]: 1420 nM; Ki [13]: 257 nM; Ki [14]: 15900 nM; Ki [15]: 1600 nM; Ki [16]: 0.56 nM; Vd [17]: 2 L/kg; bioavailability [18]: 41% |
| > 3000 | > 5000 | > 2000 | COc1cc(COc2ccc([C@]3(C)CCN([C@H](C)C(=O)NO)C3=O)cc2)cc(OC)c1 | 7 |  |
| 82 | 2290 | 35 | C[C@H](C(=O)NO)N1CC[C@@](C)(c2ccc(-c3ccccc3)cc2)C1=O | 13000 |  |
| 11 | > 5000 | 40 | C[C@H](C(=O)NO)N1CC[C@@](C)(c2ccc(OCc3ccc([N+](=O)[O-])cc3)cc2)C1=O | 6 |  |
| 35 | > 5000 | 66 | C[C@H](C(=O)NO)N1CC[C@@](C)(c2ccc(OCc3ccccc3[N+](=O)[O-])cc2)C1=O | 4 |  |
| 701 | 4000 | 586 | CC(C)Cc1ccc([C@]2(C)CCN([C@H](C)C(=O)NO)C2=O)cc1 | 1000 |  |
| 38 | > 5000 | 39 | C[C@H](C(=O)NO)N1CC[C@@](C)(c2ccc(OCc3cccc([N+](=O)[O-])c3)cc2)C1=O | 6 |  |
| 4.8 | 92 | 9 | COc1ccc([C@]2(C)CCN([C@H](C)C(=O)NO)C2=O)cc1 | 887 |  |
